Screening data deposited in PubChem by several laboratories.
A selection: hits, their analogues and other compounds. The true share with any hit is near 1.9%.
Efflux pump mplx: inhibitors of Candida efflux pumps in yeast, primary screen, S. cerevisiae, Nile Red, multiplex; S. cerevisiae Candida pump triplex; inhibition, % at 10 µM; 0.44% of 330,000 active; AID 485275, 2010;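 active = plate passing quality check with inhibition over a set limit, or well fluorescence over plate mean plus 4 SD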;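 also: Nile Red retained in pooled yeast measured as flow cytometry median fluorescence; 0% = buffer negative control and 100% = Enniatin B positive control; higher means more Nile Red kept so more efflux inhibition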
ARFGAP1 inhibitor: inhibitors of rat ARFGAP1 GAP activity, primary screen, biochemical, fluorescence polarization, GDP tracer; ADP-ribosylation factor GTPase-activating protein 1 (Rattus norvegicus), Q62848; inhibition, % at 16.5 µM; Arfgap1-stimulated ARF1 GTP hydrolysis, GDP FP detection; 0.26% of 360,000 active;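 active = inhibition above a per-plate limit, mean inhibition of low control wells plus 3 SD, cut at about 25% in these data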;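 also: 0% = DMSO wells with enzyme and 100% = wells lacking Arfgap1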
Target sequence (Q62848 1-136 limits assumed): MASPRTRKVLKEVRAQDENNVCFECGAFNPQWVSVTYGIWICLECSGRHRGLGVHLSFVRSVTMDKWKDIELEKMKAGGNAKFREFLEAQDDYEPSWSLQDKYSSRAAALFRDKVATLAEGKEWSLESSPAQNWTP
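system = rat Arfgap1 catalytic domain, aa 1-136 | technique = FP, GDP Alexa 633 tracer displaced from anti-GDP antibody, 620/688 nm | compound = one concentration, 16.5 µM, DMSO 1.26% | medium = HEPES-based buffer, pH 7.5 | timing = compound-enzyme preincubation 20 min, reaction 120 min, detection 60 min, 25 °C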
ASAP1 GAP inh: inhibitors of human ASAP1 ArfGAP activity, primary screen, biochemical, fluorescence polarization; 0.19% of 360,000 active; inhibition, % at 16.5 µM; ASAP1-stimulated ARF1 GTP hydrolysis, GDP FP detection; AID 624377, 2012; Arf-GAP with SH3 domain, ANK repeat and PH domain-containing protein 1 (Homo sapiens), …; in the data active = inhibition above about 25%;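 also: 0% = vehicle with enzyme and substrate and 100% = no enzyme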
Rtt109 HAT inh: inhibitors of C. albicans Rtt109/Vps75 HAT, primary screen, biochemical, ThioGlo CoA-SH fluorescence, plate reader. purified Rtt109/Vps75, 4 h. 0.16% of 330,000 active. AID 540336, 2011. inhibition, % at 34.9 µM;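 active = inhibition of at least 50% in every replicate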
FGF22 binding: binders of human FGF22 protein, primary screen, FGF22 synaptogenesis inhibitor project, biophysical, thermal shift, single point; activity (Tm shift, normalised), % at 9.99 µM; AID 651658, 2012; recombinant FGF22 thermal shift, SYPRO orange fluorescence; percent of sucrose octasulfate shift, DMSO zero; Fibroblast growth factor 22 (Homo sapiens), Q9HCT0; 1.5% of 340,000 active;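 active = mean Tm shift, scaled 0 neutral to 100 positive control, at about 1.3% or above, every replicate too, limit read from the data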
Target sequence (Q9HCT0 whole entry, looked up): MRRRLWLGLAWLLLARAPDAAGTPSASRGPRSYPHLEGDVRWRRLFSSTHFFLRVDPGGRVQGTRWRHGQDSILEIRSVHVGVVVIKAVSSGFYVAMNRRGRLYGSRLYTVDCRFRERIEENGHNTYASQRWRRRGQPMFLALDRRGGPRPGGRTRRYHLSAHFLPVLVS
* marks the source's active call; other numbers are inactive results; . = no result given.

SMILES | Efflux pump mplx | ARFGAP1 inhibitor | ASAP1 GAP inh | Rtt109 HAT inh | FGF22 binding
CCCC(=O)N1CCC1(C)C(=O)NCc1ccccc1SC (configuration not stated) | . | -5.2 | -1.1 | . | -0.1
Cn1c(N)c(N2CCCCC2)c(=O)n(CC(=O)Nc2cccc(C#N)c2)c1=O | -0.2 | -2.4 | -2.5 | 5.6 | 43.0*
COc1ccc(-c2cc(C(=O)Nc3ccccc3N3CCOCC3)c3ccccc3n2)cc1OC | 0.2 | 9.0 | 6.6 | -3.8 | 2.3*
COC(=O)C(CCSC)NC(=O)/C=C/c1ccc(OC)cc1 (configuration not stated) | 0.1 | 10.8 | -1.7 | -9.0 | 43.5*
Cc1cc(/C=N/N2CCN(C)CC2)c(C)n1-c1ccccc1F | 0.0 | 1.0 | -7.7 | 19.0 | 43.8*
CN(C)/C=N/c1nc2nccc(-c3ccc(Cl)cc3)n2n1 | 0.3 | 12.2 | -4.6 | -4.3 | 0.2
COC(=O)c1ccc(OCC(O)CN2C(=O)c3ccccc3S2(=O)=O)cc1 (configuration not stated) | 0.0 | 5.7 | 1.1 | 8.0 | 43.0*
O=C(NC1CCCC1)[C@@H]1[C@@H](CO)[C@@H]2Cn3c(ccc(C4=CCCC4)c3=O)[C@H]1N2C(=O)c1ccccc1 | . | . | . | . | 0.1
CC(=O)N=c1c(C#N)cc2c(=O)n3cccc(C)c3nc2n1Cc1ccco1 | 0.1 | 9.8 | -4.1 | . | 0.1
O=C(CSc1ccc(C(F)(F)F)cc1[N+](=O)[O-])Nc1ccccc1 | 0.1 | 17.8 | 31.5* | 0.6 | .
CCN(Cc1ccccc1)S(=O)(=O)c1ccc2c(c1)NC(=O)CC(=O)N2 | 0.1 | 2.9 | 0.5 | -4.2 | 43.5*
O=C(C(=O)N1CCC(CNS(=O)(=O)c2cccc3ccccc23)CC1)c1cccs1 | . | 0.8 | -7.1 | . | 0.2
Oc1cccc(-n2nnnc2SCc2ccccc2F)c1 | 0.0 | 17.4 | 14.5 | -1.0 | -0.4
CC(=O)c1sc2nc(CSc3nncn3C)[nH]c(=O)c2c1C | -0.2 | 11.6 | 1.9 | -8.6 | 43.8*
Cc1sc2ccccc2c1CNC[C@H]1O[C@@H](n2cnc(C(N)=O)n2)[C@H](O)[C@@H]1O | . | -3.9 | -5.4 | -5.8 | 43.5*
CCOC(CCc1c(C)nc(NC(C)=O)[nH]c1=O)OCC | 0.0 | 13.0 | -1.9 | 9.0 | -0.1
COc1cc2c3c(c1OC)C1(C=CC(=O)C=C1)CC3N(C(=O)CCC(=O)O)CC2 (configuration not stated) | -0.2 | 3.0 | 1.6 | -3.7 | -0.1
Cc1cccc(C)c1OCC(=O)Nn1c(=O)[nH]c2ccccc2c1=O | 0.2 | 2.1 | 10.3 | -18.3 | 43.1*
C[C@H]1CN([C@@H](C)CO)C(=O)c2c(c3ccccc3n2C)-c2ccccc2CO[C@H]1CN(C)Cc1ccc(Oc2ccccc2)cc1 | . | . | . | . | 1.3*
Cc1ccc(NC(=O)CSc2nc3ccccc3c(=O)n2CCCC(=O)NCCCN2CCOCC2)cc1C | -0.1 | -3.5 | -0.8 | 15.0 | -0.1
O=C(COC(=O)C1CCC1)Nc1cc(S(=O)(=O)N2CCCCC2)ccc1Cl | 0.2 | 5.9 | -14.4 | 13.2 | -0.2
CCc1nnc(NC(=O)CS(=O)(=O)Cc2ccccc2)s1 | 0.2 | -2.2 | -0.7 | -1.0 | 1.5*
O=C(NC1=NCCS1)c1ccc(Cl)c(S(=O)(=O)N2CCCCC2)c1 | 0.1 | -2.5 | -4.9 | -1.7 | .
CCOC(=O)c1[nH]c2ccc(C)cc2c1NC(=O)CN1CCCCC1 | -0.2 | -6.2 | 1.9 | 11.7 | .
CO/N=C/C(C#N)=C/c1cc(C(=O)c2ccc(F)cc2)cn1C | 0.0 | -10.3 | -8.8 | -6.4 | 43.0*
